tolC growth inh: growth inhibitors of E. coli tolC mutant, primary screen, strain BW25113 ΔtolC::kan, 384-well; OD615; growth inhibition, % at 10 µM (by protocol); 65,000 tested, 2.2% active;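 active = growth inhibition at or above a cutoff equal to the mean over every tested compound plus 3 SD, cut at about 60% in these data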;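 note: growth measured after 20 h incubation at 37 °C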
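Signal: optical density read at 615 nm; Assay system: E. coli ΔtolC::kan strain BW25113; Times: 20 h incubation with compound, 37 °C; Dosing: 10 µM final, single dose.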
PostGolgi ctrl: growth inhibition of yeast control strain, primary screen, counter-screen for post-Golgi transport modulator project; efflux-deficient yeast background strain, growth absorbance A615, 16 h; inhibition, % at 10 µM; 98,000 tested, 5% active
E coli WT exp: growth inhibitors of wild-type E. coli, primary screen, strain BW25113, expanded library, OD600 | OD600 absorbance | growth inhibition, % at 100 µM | 98,000 tested, 0.15% active | AID 710, 2007;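 active = growth inhibition above about 50% at one test dose, limit read from the data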;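 note: growth measured after 20 h incubation at 37 °C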
PLAP activator: PLAP enzyme activators, biochemical, luminescence, HTS; purified PLAP enzyme, luminescent substrate read-out; stronger effect = higher value; 96,000 tested, 1.2% active; activation fold at 20 µM; Alkaline phosphatase, placental type (Homo sapiens), P05187; AID 696, 2007; in the data active = activation fold above about 2
PostGolgi yeast: phenotypic screen on post-Golgi transport, primary screen. 98,000 tested, 0.9% active. inhibition, % at 10 µM. post-Golgi transport phenotypic cell assay;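 note: yeast cells grown in 1536-well plates; yeast grown about 18 h at 30C before absorbance read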
HePTP inh: inhibitors of human HePTP phosphatase, primary screen, biochemical, absorbance, leukemia target. Tyrosine-protein phosphatase non-receptor type 7 (Homo sapiens), P35236. recombinant HePTP phosphatase activity, OD absorbance. inhibition, % at 20 µM. 110,000 tested, 0.64% active; in the data active = inhibition above about 50%;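 note: plate controls were vehicle for no effect and reference inhibitor for full effect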
Target sequence (P35236 whole entry, looked up): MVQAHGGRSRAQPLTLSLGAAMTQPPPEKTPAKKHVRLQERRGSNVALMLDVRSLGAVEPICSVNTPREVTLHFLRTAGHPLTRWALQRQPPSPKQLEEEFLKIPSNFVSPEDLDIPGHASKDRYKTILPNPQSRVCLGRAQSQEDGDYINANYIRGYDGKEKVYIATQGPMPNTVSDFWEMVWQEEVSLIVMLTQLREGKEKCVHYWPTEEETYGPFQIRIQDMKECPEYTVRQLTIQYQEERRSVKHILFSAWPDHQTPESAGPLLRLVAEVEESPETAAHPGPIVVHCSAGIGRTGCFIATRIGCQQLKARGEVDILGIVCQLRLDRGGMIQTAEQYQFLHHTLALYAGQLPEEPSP
An asterisk follows results filed as active. Hits are enriched below; roughly 5.5% of the tested compounds scored in any of these assays. Cut-off read from the data, not from the text of the source, unless noted: active = inhibition above about 30%; inactive = the rest.

For COc1ccc(NCN2C(=O)S/C(=C/c3ccc(SC)cc3)C2=O)cc1 the results were HePTP inh 0.
Screening COc1ccc(Nc2ccc(OC)cc2)cc1 returned HePTP inh 1.
Screening COC(=O)c1ccc(Cn2nnc3c(sc4nc(N5CCOCC5)c5c(c43)CCCC5)c2=O)o1 returned tolC growth inh -2 and HePTP inh 3.
CCC1=Nc2cc(C(=O)NCCCOC)ccc2Sc2ccccc21 was read as PostGolgi ctrl 13, E coli WT exp 1, PLAP activator 2* and PostGolgi yeast 1.
For COc1cc(-c2nnc(SCc3ccccc3Cl)o2)cc(OC)c1OC the results were tolC growth inh 77*, PostGolgi ctrl 15, E coli WT exp -1, PLAP activator 1, PostGolgi yeast 1 and HePTP inh 2.
Screening NC(=O)c1ccc(CN2CCN(Cc3ccccc3)CC2)cc1 returned HePTP inh -5.
Screening CSc1nc2ccc(NC(=O)CSc3nc4ccccc4s3)cc2s1 returned HePTP inh -5.
Screening COc1ccc2[nH]c(=S)[nH]c2c1 returned tolC growth inh -17, PostGolgi ctrl 23, E coli WT exp -4, PLAP activator 2.6*, PostGolgi yeast -8 and HePTP inh 7.
For COc1ccc(Cc2nnc(SCC(=O)N3CCN(c4ccccc4)CC3)o2)cc1 the results were tolC growth inh -9, PostGolgi ctrl 36*, E coli WT exp -9, PLAP activator 1, PostGolgi yeast 4 and HePTP inh -3.
For Cc1nc2oc3c(NCc4ccccc4)ncnc3c2c2c1COC(C)(C)C2 the results were tolC growth inh 1, PostGolgi ctrl 20, E coli WT exp 0, PLAP activator 1.4, PostGolgi yeast 4 and HePTP inh 1.
For Cc1nc(SCC(=O)N2CCCc3ccccc32)c2oc3ccccc3c2n1 the results were tolC growth inh 29, PostGolgi ctrl 41*, E coli WT exp -2, PLAP activator 1, PostGolgi yeast -2 and HePTP inh 1.
For CC(C)N1C(=O)/C(=C/c2nc3ccccc3c(=O)n2-c2ccccc2)c2ccccc21 the results were PostGolgi ctrl 31*, E coli WT exp -7, PLAP activator 1 and PostGolgi yeast -3.
For CCOC(=O)c1[nH]c(C(=O)O)c(CCC(=O)OC)c1C the results were tolC growth inh 1, PostGolgi ctrl -1, E coli WT exp 0, PLAP activator 1.1 and PostGolgi yeast 7.
Screening Cc1ccc(N(CC(=O)Nc2c(C)n(C)n(-c3ccccc3)c2=O)S(=O)(=O)c2ccccc2)cc1 returned HePTP inh 5.
Screening O=C1CCCc2nc(N3CCN(c4ccccc4)CC3)ncc21 returned tolC growth inh -8, PostGolgi ctrl 8, E coli WT exp -7, PLAP activator 0.9, PostGolgi yeast -6 and HePTP inh -6.
Screening Cc1onc(-c2ccccc2)c1C(=O)Nc1ccc([N+](=O)[O-])cc1Cl returned HePTP inh 0.
Screening O=C(NC1CCCCC1)c1nc2c(nnn2Cc2ccccc2Cl)c(=O)[nH]1 returned tolC growth inh 76*, PostGolgi ctrl 19, E coli WT exp 10, PostGolgi yeast -2 and HePTP inh 8.
CCOC(=O)c1c(NC(=O)c2ccc(S(=O)(=O)N3CCCCC3)cc2)sc(C)c1C was read as HePTP inh 1.
For CC1CCc2c(sc(NC(=O)c3ccc(Cl)c(Cl)c3)c2C(N)=O)C1 (stereo unspecified) the results were HePTP inh 105*.
O=C(O)c1cccc(NC2=C(Cl)C(=O)N(c3ccc(Cl)cc3)C2=O)c1 was read as HePTP inh 104*.
Screening O=S(=O)(Nc1nc2ccccc2nc1NCc1ccco1)c1ccc(Cl)cc1 returned tolC growth inh 96*, PostGolgi ctrl 38*, E coli WT exp -5, PLAP activator 1.1, PostGolgi yeast -8 and HePTP inh 7.
Screening Cc1cccc(Nc2nnc(SCc3cn4ccsc4n3)s2)c1 returned tolC growth inh 39, PostGolgi ctrl 21, E coli WT exp 19, PLAP activator 2.1*, PostGolgi yeast -2 and HePTP inh 8.
`COc1ccc(OC)c(C(O)c2nccn2C)c1` (stereo unspecified) gave HePTP inh 3.
CCCCN(CC)S(=O)(=O)c1ccc(C(=O)Nc2nnc(-c3cccs3)o2)cc1 was read as tolC growth inh 99*, PostGolgi ctrl 16, E coli WT exp -1, PLAP activator 1.5, PostGolgi yeast -3 and HePTP inh 13.
`Cc1onc(-c2ccccc2)c1C(=O)NCC(C)C` gave HePTP inh 103*.
CCSCc1nnc(SCC(=O)Nc2nc3ccccc3s2)n1C was read as tolC growth inh -9, PostGolgi ctrl 36*, E coli WT exp -1, PLAP activator 0.8, PostGolgi yeast 7 and HePTP inh -2.
`CCn1ccnc1C(O)(c1ccccc1)c1ccc(C)cc1` (stereo unspecified) gave HePTP inh 11.
Screening CCOc1ccccc1NC1=C(Cl)C(=O)N(c2ccc(Cl)cc2)C1=O returned HePTP inh -1.
O=C(Nc1ccc(OC(F)(F)F)cc1)c1ccc2c(c1)OCCO2 was read as HePTP inh 6.
`CN(C)CCCNS(=O)(=O)c1ccc(N2CCC(c3ccc(Cl)cc3)=N2)cc1` gave PostGolgi ctrl 25, E coli WT exp 41, PLAP activator 2.3* and PostGolgi yeast -6.
Screening CC(=O)Nc1nnc(-c2ccc3c(c2)CCCC3)o1 returned tolC growth inh 2, PostGolgi ctrl 0, E coli WT exp 4, PLAP activator 1.6, PostGolgi yeast -9 and HePTP inh 6.
For CN(C)S(=O)(=O)N(CC(=O)N(Cc1ccccc1)Cc1ccccc1)c1ccccc1 the results were PostGolgi ctrl 34*, E coli WT exp -4, PLAP activator 1.6 and PostGolgi yeast -6.
CC1CCN(C2CCN(S(=O)(=O)c3ccc(F)cc3)CC2)CC1 was read as PostGolgi ctrl 31*, E coli WT exp 0, PLAP activator 1.3 and PostGolgi yeast 5.
For Clc1ccc(OCc2nnc(SCc3nc4ccccc4[nH]3)n2Cc2ccco2)cc1 the results were tolC growth inh 54, PostGolgi ctrl 57*, E coli WT exp -4, PLAP activator 1.4, PostGolgi yeast 56* and HePTP inh 16.
